Results on five compounds are retold here after ChEMBL document CHEMBL3046951, “Volatile constituents from the leaves of Callicarpa japonica Thunb. and their antibacterial activities” (2004).

Assay [1] has as its system Escherichia coli. Put plainly: Antimicrobial activity against Escherichia coli O157:H7 ATCC 43894 assessed as growth inhibition rate at 10.36 mg/l after 72 hr by spectrophotometry. As to conditions: O157:H7 ATCC 43894, 72 h, read-out: GI. It is filed as functional.
For assay [2], the system named is Staphylococcus aureus. Put plainly: Antimicrobial activity against Staphylococcus aureus ATCC 25923 assessed as growth inhibition rate at 10.36 mg/l after 72 hr by spectrophotometry. Particulars: ATCC 25923, 72 h, read-out: GI. It is filed as functional.
Assay [3] has as its system Vibrio parahaemolyticus. As to the kind of experiment: Antimicrobial activity against Vibrio parahaemolyticus ATCC 33844 assessed as growth inhibition rate at 10.36 mg/l after 72 hr by spectrophotometry. As to conditions: ATCC 33844, 72 h, read-out: GI. It is filed as functional.
Assay [4] has as its system Listeria monocytogenes. As to the kind of experiment: Antimicrobial activity against Listeria monocytogenes ATCC 19111 assessed as growth inhibition rate at 10.36 mg/l after 72 hr by spectrophotometry. It is filed as functional. Particulars: ATCC 19111, 72 h, read-out: GI. The method, boiled down: (§1)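 L. monocytogenes was grown at 30 °C in tryptic soy broth, subcultured for 18 h, and exposed to pure volatile compounds (>95% purity). Growth was followed by Bioscreen C optical density every 24 h for 72 h against a 10% Tween 80 control.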

Assay [5] relates to Bacillus cereus. As to the kind of experiment: Antimicrobial activity against Bacillus cereus ATCC 11778 assessed as growth inhibition rate at 10.36 mg/l after 72 hr by spectrophotometry. It is filed as functional. As to conditions: ATCC 11778, 72 h, read-out: GI. The method, boiled down: (§2)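 Pure volatile compounds (purity >95%; one at 90%) were tested against B. cereus ATCC 11778. The strain was grown at 30 °C in nutrient broth for 24 h, then subcultured for 18 h. Optical density was read in a Bioscreen C every 24 h for 72 h, with 10% Tween 80 as the control.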

Assay [6] relates to Salmonella typhimurium. Put plainly: Antimicrobial activity against Salmonella enterica subsp. enterica serovar Typhimurium ATCC 14028 assessed as growth inhibition rate at 10.36 mg/l after 72 hr by spectrophotometry. It is filed as functional. As to conditions: ATCC 14028, 72 h, read-out: GI. The method, boiled down: (§3)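 Salmonella Typhimurium ATCC 14028 grown in nutrient broth at 30 °C, precultured 24 h, then subcultured 1:100 for 18 h before testing. Single volatile compounds (>95% pure) were added. OD was read every 24 h over 72 h in a Bioscreen C, with 10% Tween 80 as the comparison control.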

Assay [7] relates to Bacillus cereus. As to the kind of experiment: Antimicrobial activity against Bacillus cereus ATCC 11778 assessed as growth inhibition rate at 16.8 mg/l after 72 hr by spectrophotometry. It is filed as functional. As to conditions: ATCC 11778, 72 h, read-out: GI. The method, boiled down:
as §2

Assay [8] deals with Listeria monocytogenes. Put plainly: Antimicrobial activity against Listeria monocytogenes ATCC 19111 assessed as growth inhibition rate at 16.8 mg/l after 72 hr by spectrophotometry. Particulars: ATCC 19111, 72 h, read-out: GI. It is filed as functional. The method in brief:
as §1

Assay [9] concerns Vibrio parahaemolyticus. Put plainly: Antimicrobial activity against Vibrio parahaemolyticus ATCC 33844 assessed as growth inhibition rate at 16.8 mg/l after 72 hr by spectrophotometry. It is filed as functional. Particulars: ATCC 33844, 72 h, read-out: GI.
For assay [10], the system named is Salmonella typhimurium. As to the kind of experiment: Antimicrobial activity against Salmonella enterica subsp. enterica serovar Typhimurium ATCC 14028 assessed as growth inhibition rate at 16.8 mg/l after 72 hr by spectrophotometry. It is filed as functional. Particulars: ATCC 14028, 72 h, read-out: GI. The method, boiled down: as §3
Assay [11] concerns Escherichia coli. As to the kind of experiment: Antimicrobial activity against Escherichia coli O157:H7 ATCC 43894 assessed as growth inhibition rate at 16.8 mg/l after 72 hr by spectrophotometry. It is filed as functional. Particulars: O157:H7 ATCC 43894, 72 h, read-out: GI.
The subject of assay [12] is Staphylococcus aureus. As to the kind of experiment: Antimicrobial activity against Staphylococcus aureus ATCC 25923 assessed as growth inhibition rate at 16.8 mg/l after 72 hr by spectrophotometry. It is filed as functional. Particulars: ATCC 25923, 72 h, read-out: GI.
The test system of assay [13] is Staphylococcus aureus. As to the kind of experiment: Antimicrobial activity against Staphylococcus aureus ATCC 25923 assessed as growth inhibition rate at 1.84 mg/l after 72 hr by spectrophotometry. Particulars: ATCC 25923, 72 h, read-out: GI. It is filed as functional.
Assay [14] relates to Vibrio parahaemolyticus. As to the kind of experiment: Antimicrobial activity against Vibrio parahaemolyticus ATCC 33844 assessed as growth inhibition rate at 1.84 mg/l after 72 hr by spectrophotometry. As to conditions: ATCC 33844, 72 h, read-out: GI. It is filed as functional.
Assay [15] concerns Bacillus cereus. Put plainly: Antimicrobial activity against Bacillus cereus ATCC 11778 assessed as growth inhibition rate at 1.84 mg/l after 72 hr by spectrophotometry. It is filed as functional. Particulars: ATCC 11778, 72 h, read-out: GI. The method, boiled down:
as §2

The subject of assay [16] is Escherichia coli. As to the kind of experiment: Antimicrobial activity against Escherichia coli O157:H7 ATCC 43894 assessed as growth inhibition rate at 1.84 mg/l after 72 hr by spectrophotometry. It is filed as functional. As to conditions: O157:H7 ATCC 43894, 72 h, read-out: GI.
The subject of assay [17] is Salmonella typhimurium. Put plainly: Antimicrobial activity against Salmonella enterica subsp. enterica serovar Typhimurium ATCC 14028 assessed as growth inhibition rate at 1.84 mg/l after 72 hr by spectrophotometry. As to conditions: ATCC 14028, 72 h, read-out: GI. It is filed as functional. The method in brief:
as §3

For assay [18], the system named is Listeria monocytogenes. As to the kind of experiment: Antimicrobial activity against Listeria monocytogenes ATCC 19111 assessed as growth inhibition rate at 1.84 mg/l after 72 hr by spectrophotometry. It is filed as functional. Particulars: ATCC 19111, 72 h, read-out: GI. The method, boiled down: as §1
Assay [19] has as its system Vibrio parahaemolyticus. As to the kind of experiment: microbe, parasite or virus in culture. As to conditions: ATCC 33844, 72 h, read-out: GI.
Assay [20] relates to Staphylococcus aureus. Put plainly: microbe, parasite or virus in culture. As to conditions: ATCC 25923, 72 h, read-out: GI.
The test system of assay [21] is Salmonella typhimurium. As to the kind of experiment: microbe, parasite or virus in culture. Particulars: Salmonella enterica, ATCC 14028, 72 h, read-out: GI.
The subject of assay [22] is Escherichia coli. As to the kind of experiment: microbe, parasite or virus in culture. Particulars: O157:H7 ATCC 43894, 72 h, read-out: GI.
The test system of assay [23] is Listeria monocytogenes. As to the kind of experiment: microbe, parasite or virus in culture. Particulars: ATCC 19111, 72 h, read-out: GI.
Assay [24] relates to Bacillus cereus. Put plainly: microbe, parasite or virus in culture. Particulars: ATCC 11778, 72 h, read-out: GI.
Assay [25] has as its system Escherichia coli. Put plainly: Antimicrobial activity against Escherichia coli O157:H7 ATCC 43894 assessed as growth inhibition rate at 1.96 mg/l after 72 hr by spectrophotometry. As to conditions: O157:H7 ATCC 43894, 72 h, read-out: GI. It is filed as functional.
Assay [26] concerns Staphylococcus aureus. Put plainly: Antimicrobial activity against Staphylococcus aureus ATCC 25923 assessed as growth inhibition rate at 1.96 mg/l after 72 hr by spectrophotometry. It is filed as functional. As to conditions: ATCC 25923, 72 h, read-out: GI. The method, boiled down: (§4)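 Authentic volatiles (>95% purity; 2,4-heptadienal 90%) tested against 18 h subcultures. Growth media: E. coli O157:H7 and S. aureus in tryptic soy broth at 37 °C; L. monocytogenes in tryptic soy broth at 30 °C; V. parahaemolyticus in tryptic soy broth + 3% NaCl at 37 °C; S. typhimurium in nutrient broth at 30 °C. Bioscreen C OD every 24 h for 72 h versus 10% Tween 80 control.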

Assay [27] concerns Vibrio parahaemolyticus. Put plainly: Antimicrobial activity against Vibrio parahaemolyticus ATCC 33844 assessed as growth inhibition rate at 1.96 mg/l after 72 hr by spectrophotometry. As to conditions: ATCC 33844, 72 h, read-out: GI. It is filed as functional. The method, boiled down: as §4
For assay [28], the system named is Listeria monocytogenes. As to the kind of experiment: Antimicrobial activity against Listeria monocytogenes ATCC 19111 assessed as growth inhibition rate at 1.96 mg/l after 72 hr by spectrophotometry. It is filed as functional. As to conditions: ATCC 19111, 72 h, read-out: GI. The method, boiled down:
as §4

The subject of assay [29] is Bacillus cereus. As to the kind of experiment: Antimicrobial activity against Bacillus cereus ATCC 11778 assessed as growth inhibition rate at 1.96 mg/l after 72 hr by spectrophotometry. It is filed as functional. Particulars: ATCC 11778, 72 h, read-out: GI. The method in brief:
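Pure volatile compounds (>95% purity; 2,4-heptadienal 90%) identified in the leaf extract were tested against B. cereus ATCC 11778 in nutrient broth at 30 °C. The inoculum was grown 24 h, then subcultured (0.1 mL into 9.9 mL) for 18 h. Optical density was read in a Bioscreen C every 24 h for 72 h against a 10% Tween 80 control.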

For `CC/C=C\CO` [CIS-2-PENTEN-1-OL], the inhibition of growth at 10.36 µg/mL is 21.9% in the assay on Escherichia coli [1]; 8.1% with Staphylococcus aureus [2]; 10.5% in the assay with Vibrio parahaemolyticus [3]; 0% in the assay with Listeria monocytogenes [4]; 20.4% in the assay with Bacillus cereus [5]; 9.4% in the assay on Salmonella typhimurium [6].

Take `CCCCCC=O` [HEXANAL]: the inhibition of growth at 16.8 µg/mL with Bacillus cereus [7] was determined as 19.3%; in the assay on Listeria monocytogenes [8], 14.4%; in the assay with Vibrio parahaemolyticus [9], 57.8%; in the assay on Salmonella typhimurium [10], 39.1%; in the assay on Escherichia coli [11] it was 41.5%; in the assay on Staphylococcus aureus [12], 11.3%.

With `CC/C=C/C=O` [PENTENAL], the inhibition of growth at 1.84 µg/mL in the assay with Staphylococcus aureus [13] worked out at 12.2%; with Vibrio parahaemolyticus [14] it was 40.7%; in the assay on Bacillus cereus [15], 27.4%; in the assay on Escherichia coli [16], 11%; in the assay on Salmonella typhimurium [17] it was 39.6%; with Listeria monocytogenes [18], 16.9%.

As for `CCCO` [PROPANOL], the inhibition of growth at 1.76 µg/mL in the assay on Vibrio parahaemolyticus [19] came out at 0%; in the assay on Staphylococcus aureus [20], 6.1%; with Salmonella typhimurium [21] it was 2.6%; in the assay on Escherichia coli [22], 0%; in the assay on Listeria monocytogenes [23], 0%; in the assay with Bacillus cereus [24], 0%.

For `Cc1ccccc1` [TOLUENE], the inhibition of growth at 1.96 µg/mL in the assay with Escherichia coli [25] was found to be 0%; with Staphylococcus aureus [26] it was 1.8%; in the assay on Vibrio parahaemolyticus [27], 1.6%; in the assay with Listeria monocytogenes [28] it was 0%; in the assay with Bacillus cereus [29] it was 0%.
